The test system of one data set is Vero. As to the kind of experiment: Cytotoxicity against African green monkey Vero cells after 24 hrs by alamar blue assay. Type of data set: cell-based. As to conditions: chlorocebus sabaeus. A general note: Resazurin is reduced to fluorescent resorufin, in cell work by metabolically active cells.
For a further data set, the system named is Staphylococcus aureus. The data set can be described thus: Antibacterial activity against methicillin-resistant Staphylococcus aureus ATCC 33591 after 22 hrs by CLSI microbroth assay. As to conditions: ATCC 33591, 22 h. Format: functional. The method in brief:
(§1)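 Run within a six-organism panel: MRSA, Staphylococcus warneri and vancomycin-resistant E. faecium (Gram-positive), Proteus vulgaris and Pseudomonas aeruginosa (Gram-negative), and the yeast Candida albicans. Read-out was the minimum inhibitory concentration, reported in μg mL−1.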
For orientation: Broth dilution looks for growth in wells or tubes with falling amounts of substance.

Another data set deals with Proteus vulgaris. As to the kind of experiment: Antibacterial activity against Proteus vulgaris ATCC 12454 after 22 hrs by CLSI microbroth assay. Format: functional, organism-based.
The test system of another data set is Enterococcus faecium. As to the kind of experiment: Antibacterial activity against vancomycin-resistant Enterococcus faecium EF379 after 22 hrs by CLSI microbroth assay. Format: functional. The conditions noted are these: EF379, 22 h. The method, boiled down:
as §1

For a further data set, the system named is Pseudomonas aeruginosa. As to the kind of experiment: Antibacterial activity against Pseudomonas aeruginosa ATCC 14210 after 22 hrs by CLSI microbroth assay. Type of data set: functional, organism-based.
A further data set deals with Staphylococcus warneri. As to the kind of experiment: Antibacterial activity against Staphylococcus warneri ATCC 17917 after 22 hrs by CLSI microbroth assay. The conditions noted are these: ATCC 17917, 22 h. Type of data set: functional.
A further data set relates to BJ. As to the kind of experiment: Cytotoxicity against human BJ cells after 24 hrs by alamar blue assay. Type of data set: cell-based.

Values after ≈ are worked out from the molar mass of the structure shown. Active and inactive are the calls of the source. Where only a bound is given, the exact number is not on record here.

Broadly, the MIC is the smallest concentration in the dilution series that meets the test's criterion for growth inhibition.

On to `Cc1cc(O)c2c3c(n([C@@H](CCCCNC(=O)C(F)(F)F)C(=O)O)c(=O)c2c1)C(=O)c1c(O[C@H]2C[C@@H](O)[C@@H](O)[C@H](C)O2)cccc1C3=O`, for which the MIC90 in the data set on Vero and against BJ was greater than 128 µg/mL throughout. Moreover, the MIC in the data set with Staphylococcus aureus, in the data set with Enterococcus faecium and against Staphylococcus warneri was no less than 100 µg/mL in each case. For the same compound, the outcome in the data set on Proteus vulgaris and in the data set on Pseudomonas aeruginosa was inactive.
Consider `Cc1cc(O)c2c(c1)C1OC(=O)[C@H](CCCCNC(=O)C(F)(F)F)N1C1=C2C(=O)c2cccc(O[C@H]3C[C@@H](O)[C@@H](O)[C@H](C)O3)c2C1=O` (some centres undefined), for which the MIC90 against Vero and against BJ was greater than 128 µg/mL each time. Besides, the MIC worked out at 3 µg/mL (≈ 4.54 µM) against Staphylococcus aureus, 13 µg/mL (≈ 19.7 µM) against Enterococcus faecium and 3 µg/mL (≈ 4.54 µM) in the data set with Staphylococcus warneri. The outcome in the data set with Proteus vulgaris and with Pseudomonas aeruginosa was inactive.
